# Screens from PubChem.
# A selection: hits, their analogues and other compounds. The true share with any hit is near 5.2%.
# EBNA-1 inhibitor: blocks EBNA-1 binding to DNA; inhibition, % at 14.8 µM; AID 1950; 300,000 compounds, 0.34% hits; EBNA-1 DNA binding, fluorescence polarization; in the data active = inhibition above about 28%
# ZTA counter: ZTA (EBV) inhibition in EBNA-1 counter-screen. ZTA-DNA binding, fluorescence polarization. P03206. 320,000 compounds, 0.15% hits. inhibition, % at 11 µM; in the data active = inhibition above about 33%
# Target sequence (P03206 whole entry, looked up): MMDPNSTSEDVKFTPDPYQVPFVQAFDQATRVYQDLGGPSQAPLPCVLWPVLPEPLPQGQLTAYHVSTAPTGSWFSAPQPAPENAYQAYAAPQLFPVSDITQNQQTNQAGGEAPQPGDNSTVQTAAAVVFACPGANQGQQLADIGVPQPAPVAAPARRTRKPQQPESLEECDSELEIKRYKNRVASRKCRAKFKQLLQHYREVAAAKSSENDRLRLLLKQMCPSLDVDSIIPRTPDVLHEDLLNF
# ALR H2O2 inh: inhibitors of human sulfhydryl oxidase ALR. purified ALR, DTT oxidation, H2O2 HRP-luminol luminescence. 290,000 compounds, 3.8% hits. inhibition, % (concentration not given with the values). P55789. AID 485317;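 active = mean replicate inhibition above about 79%, with every replicate also reaching it, limit read from the data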
# Target sequence (P55789 whole entry, looked up): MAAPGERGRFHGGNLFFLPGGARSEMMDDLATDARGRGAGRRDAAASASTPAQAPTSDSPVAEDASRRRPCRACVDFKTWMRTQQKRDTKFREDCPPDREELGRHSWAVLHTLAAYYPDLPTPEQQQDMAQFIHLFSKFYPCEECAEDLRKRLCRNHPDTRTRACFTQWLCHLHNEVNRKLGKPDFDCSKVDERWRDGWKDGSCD
# HCV core dimer: blocks dimerization of HCV core protein; TR-FRET GST/Flag-core106 dimerization, 1536-well; inhibition, % at 5 µM; 300,000 compounds, 0.33% hits;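 active = inhibition above the mean of all tested compounds plus 3 SD, set per screening campaign, cut at about 45% in these data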
#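 Assay system: Tagged HCV core106 pair (GST and Flag) | Buffer or medium: KF-containing HEPES buffer, pH 7.45, DTT, CHAPS, BSA | Also added: Eu donor and XL665 acceptor anti-tag antibodies | Dosing: One concentration, 5 µM, in 0.5% DMSO | Timing: 4 h at 22.5 °C | Technique: TR-FRET 671 and 617 nm emission | Repeats: Singlicate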
# PfM18AAP inh: PfM18AAP enzyme inhibition; recombinant PfM18AAP, H-Glu-NHMec fluorogenic cleavage; inhibition, % at 7.35 µM; 290,000 compounds, 1.2% hits; AID 1822;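 active = inhibition above the campaign mean inhibition over all tested compounds plus 3 SD, cut at about 28% in these data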
# HCV NS3 hel inh: blocks Hepatitis C virus NS3 helicase unwinding. NS3 helicase DNA unwinding, Cy5 molecular beacon fluorescence. inhibition, % at 10.9 µM. 290,000 compounds, 0.56% hits. AID 1800;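 active = inhibition above the mean of all tested compounds plus 3 SD, set per campaign, cut at about 35% in these data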
#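 Control set: DMSO versus 110 µM thioflavine S; Material: NS3 helicase fragment of HCV; Measured by: Cy5 fluorescence at 0 and 60 min, beacon hairpin quenching; Read-out basis: percent inhibition from t60/t0 fluorescence ratio; Times: reaction time 60 min, 25 °C; Repeats: single replicate; Compound dosing: single dose, 10.9 µM nominal final, DMSO 0.8% final.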
# Hits are given with their value; - = inactive; . = no result given.
SMILES,EBNA-1 inhibitor,ZTA counter,ALR H2O2 inh,HCV core dimer,PfM18AAP inh,HCV NS3 hel inh
O=C1OC(/C(=C\NCc2ccccc2)[N+](=O)[O-])c2ccccc21 (stereo not given),-,-,-,-,-,-
Cc1ccc(NC(=O)c2ccc3c(c2)N(CC(=O)NC(C)C)C(=O)C(C)(C)O3)cc1,-,-,-,-,-,-
CCC(Oc1ccccc1)C(=O)Nc1nnc(C)s1 (stereo not given),-,-,-,-,-,-
CCN(CC)c1ccc(-c2nn3c(-c4n[nH]c5c4CCC5)nnc3s2)cc1,-,-,-,-,-,-
Cc1ccc(C(=O)CSC2=C(C#N)C(c3ccco3)CC(=O)N2)c(C)c1 (stereo not given),-,-,92.4,-,-,-
CCc1nn(CC(=O)NCCCN2CCc3ccccc3C2)c(=O)c2cc3sccc3n12,-,-,95.2,-,-,-
CCOC(=O)c1ccc(NC(=O)CSc2nc3c(c(=O)n2C)SC(C)C3)cc1 (stereo not given),-,-,100,-,-,-
CN1CC(=O)N2C(c3ccc(Cl)cc3)c3[nH]c4ccccc4c3C[C@H]2C1=O (stereo not given in full),-,-,99,-,-,-
CC(OC(=O)c1ccc(Cl)c(S(N)(=O)=O)c1)C(=O)NCc1ccc2c(c1)OCO2 (stereo not given),-,-,-,-,.,.
O=C(CSc1nnc(CNC(=O)c2ccccc2)o1)Nc1ccc2c(c1)OCCO2,-,-,98,-,-,-
CCC(c1nnnn1C1CCCC1)N1CCN(c2cccc(OC)c2)CC1 (stereo not given),-,-,98.0,-,-,-
Nc1nc(Nc2ccccc2)nc(NCc2ccccc2)c1[N+](=O)[O-],-,-,86.1,-,-,-
CC(C)NC(=O)NC(=O)CSc1nnc(-c2c[nH]c3ccccc23)o1,-,-,-,-,-,-
O=C(N/N=C\c1ccc(COc2ccc([N+](=O)[O-])cc2)o1)c1ccc(Cl)cc1,-,-,-,-,-,-
COc1ccc(-c2cc(=O)oc3c(O)c(O)ccc23)cc1,-,-,98.5,-,-,-
COc1cccc(CN2CCNC(=O)C2CC(=O)NCC(C)(C)N2CCOCC2)c1OC (stereo not given),-,-,-,-,-,-
CC1(C)CC(=O)C=C(NNC(=O)c2ccccc2)C1,-,-,-,-,41,-
CCn1c(SCC(=O)NNC(=O)c2ccc(OC)cc2)nnc1-c1cccnc1,-,-,-,-,-,-
O=C(Cc1ccc(Cl)c(Cl)c1)Nc1ccc2[nH]c(=O)[nH]c2c1,-,-,-,-,-,-
COc1ccccc1C(=O)NC(=O)CSc1ccc(C)c(C)c1,.,.,97,.,.,.
Cc1ccc(S(=O)(=O)/N=C(\N)Nc2nc(C)c3cc(C)ccc3n2)cc1,-,-,-,-,-,-
O=C(CSc1nnc(CNC(=O)c2ccccc2F)o1)Nc1ccc2c(c1)OCO2,-,-,99,-,-,-
CCc1ccc(CN2CCC(C(=O)Nc3ccc(Oc4ccccc4)nc3)CC2)o1,-,-,-,-,-,-
C/C(=N\Nc1nc2ccccc2[nH]1)c1ccc2c(c1)OCCO2,-,-,99,-,-,-
COc1cccc2cc(C(=O)C3=C(O)C(=O)N(c4cc(C)on4)C3c3cccs3)oc12 (stereo not given),-,-,98,-,-,-
SMILES,EBNA-1 inhibitor,ZTA counter,ALR H2O2 inh,HCV core dimer,PfM18AAP inh,HCV NS3 hel inh
Cc1ccc(C)c(C(=O)NC2CC(C)(C)NC(C)(C)C2)c1,-,-,.,-,-,-
CCC(=O)N1c2ccc(S(=O)(=O)CCC(=O)N3CCN(c4ccccc4F)CC3)cc2CC1C (stereo not given),-,-,-,-,-,-
NC(=S)c1cc2ccc(O)cc2oc1=O,.,.,.,.,-,-
COc1ccccc1Nc1ccc(NC(=O)c2cccc([N+](=O)[O-])c2C)cc1,-,-,-,-,-,-
CN(C(=O)CSc1nc2scc(-c3ccccc3)c2c(=O)[nH]1)c1ccccc1,.,.,-,.,.,.
CCSc1nc(=S)cc(C)[nH]1,-,-,-,-,28,-
O=C(NNc1cccc(Cl)c1)c1cccnc1Cl,-,-,98,-,-,-
CCN(CC(=O)NCCCN1CCOCC1)S(=O)(=O)c1ccc(F)cc1,-,-,.,-,-,-
O=c1[nH]n(-c2cccc3cccnc23)c(=O)c2ccccc12,-,-,-,-,-,-
COc1cccc(-c2ncc3ccccc3c2COC(=O)c2ccco2)c1,.,-,-,.,.,.
O=C(CSc1nc2ccccc2c(=O)[nH]1)Nc1ccccc1C(F)(F)F,-,-,-,-,-,-
COc1ccc(C(=O)/C=C/c2ccsc2)cc1CSCC(=O)O,-,-,99,-,-,-
CN(C)c1ccc(/C=N/NC(=O)COc2ccccc2)cc1,-,-,.,-,-,-
CC(NC(=O)c1ccc2c(c1)C(=O)N(Cc1cccnc1)C2=O)c1ccccc1 (stereo not given),-,-,-,-,-,-
O=C(CCCCCCCC(=O)c1ccccc1)c1ccccc1,-,-,-,-,-,-
Cc1cc(=O)[nH]c(SCC(=O)Nc2ccc(F)c([N+](=O)[O-])c2)n1,-,-,98,-,-,-
COc1ccc(C(=O)N/N=C(/C)c2ccc(N3CCCCC3)cc2)cc1,-,-,92,-,-,-
c1ccc(-c2nc(-c3ccco3)n3ccccc23)cc1,-,-,94,-,-,-
O=C(Nc1cccc(-c2nn[nH]n2)c1)c1csc2c1CCCC2,-,-,99,-,-,-
CCOC(=O)/C=C/C(=O)OCC(=O)Nc1ccc(Cl)cc1Cl,-,-,96,-,-,-
CCOc1ccc(C(=O)CC(NCc2cccs2)C(=O)O)cc1 (stereo not given),-,-,97,-,-,-
COc1ccc(N2CCN(Cc3nc(N)nc(N4CCCc5ccccc54)n3)CC2)cc1,-,-,87,-,-,-
C[C@H](NC(=O)[C@@H]1Cc2ccccc2CN1)C(=O)NC1CCCC1,-,-,-,-,-,-
Cc1ccc(N(C(=O)c2snc(C(N)=O)c2N)C(C(=O)NCc2ccccc2)c2ccncc2)c(C)c1 (stereo not given),-,-,-,-,-,-
O=C(CSCc1ccc(Cl)cc1Cl)Nc1ccc(O)cc1C(=O)O,-,-,98,-,-,-
COc1ccccc1NC(=O)CSc1c2c(nc3ccccc13)CCC2,-,-,99,-,-,-
O=C1c2cccc3cccc(c23)C(=O)N1CCCc1n[nH]c(=S)n1-c1ccccc1,-,-,91.9,-,-,-
Cc1ccc(NC2CCCN(C(=O)c3cc4ncccn4n3)C2)cc1C (stereo not given),-,-,82.8,-,-,-
